Laboratory results taken from ChEMBL document CHEMBL1157087, “Cytotoxic polyisoprenyl benzophenonoids from Garcinia subelliptica” (J Nat Prod, 2010).
≈ marks a conversion by molar mass, not a printed value.

Experiments:
Type in all cases: functional, cell-based
[1] = tested on: KB; test: Cytotoxicity against human KB cells after 3 days by SRB assay; conditions: 72 h
Procedure, shortened: (§1)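 Freshly trypsinized cells seeded at 1500–7500 per well, compound added from DMSO-diluted stock. After 3 days attached cells were fixed with cold 50% TCA, stained with 0.4% SRB, bound dye solubilized and read at 562 nm.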

[2] = tested on: KB; test: Cytotoxicity against human vincristine-resistant KB cells overexpressing p-glycoprotein after 3 days by SRB assay; conditions: 72 h; procedure, shortened: as §1
[3] = tested on: A549; test: Cytotoxicity against human A549 cells after 3 days by SRB assay; conditions: A549, 72 h; procedure, shortened: as §1
[4] = tested on: DU-145; test: Cytotoxicity against human DU145 cells after 3 days by SRB assay; conditions: DU-145, 72 h; procedure, shortened: as §1

Compound: C=C(C)CCC(C[C@@]12C[C@H]3[C@@H](C=C(C)C)[C@@](C(=O)c4ccc(O)c(O)c4)(C1=O)C(=O)[C@@](CC=C(C)C)(C2=O)C3(C)C)C(=C)C (some centres undefined)
- IC50 [1]: 5.7 µg/mL (≈ 9.49 µM)
- IC50 [2]: 5.6 µg/mL (≈ 9.32 µM)
- IC50 [3]: 4.2 µg/mL (≈ 6.99 µM)
- IC50 [4]: 4.1 µg/mL (≈ 6.82 µM)

Compound: C=C(C)CCC(C[C@]12C[C@@H]3[C@H](C=C(C)C)[C@](C(=O)c4ccc(O)c(O)c4)(C1=O)C(=O)[C@](CC=C(C)C)(C2=O)C3(C)C)C(=C)C (some centres undefined)
- IC50 [1]: 4.4 µg/mL (≈ 7.32 µM)
- IC50 [2]: 5.3 µg/mL (≈ 8.82 µM)
- IC50 [3]: 4.2 µg/mL (≈ 6.99 µM)
- IC50 [4]: 4.2 µg/mL (≈ 6.99 µM)

Compound: C=C(C)CC[C@H]1C[C@@]23C[C@@H](CC=C(C)C)C(C)(C)[C@@](CC=C(C)C)(C(=O)C(C(=O)c4ccc(O)c(O)c4)=C2OC1(C)C)C3=O
- IC50 [1]: 4.9 µg/mL (≈ 8.13 µM)
- IC50 [2]: 5.2 µg/mL (≈ 8.63 µM)
- IC50 [3]: 4.5 µg/mL (≈ 7.47 µM)
- IC50 [4]: 4.7 µg/mL (≈ 7.8 µM)

Compound: CC(C)=CCC1=C2O[C@H](C(C)(C)O)C[C@@]23C[C@H](CC=C(C)C)C(C)(C)[C@@](C(=O)C(C)C)(C1=O)C3=O
- IC50 [1]: > 5 µg/mL
- IC50 [2]: > 5 µg/mL
- IC50 [3]: > 5 µg/mL
- IC50 [4]: > 5 µg/mL

Compound: C=C(C)CC[C@@H]1C[C@]23C[C@H](CC=C(C)C)C(C)(C)[C@](CC=C(C)C)(C(=O)C(C(=O)c4ccc(O)c(O)c4)=C2OC1(C)C)C3=O [CYCLOXANTHOCHYMOL]
- IC50 [1]: 5 µg/mL (≈ 8.29 µM)
- IC50 [2]: 4.9 µg/mL (≈ 8.13 µM)
- IC50 [3]: 4.5 µg/mL (≈ 7.47 µM)
- IC50 [4]: 3.7 µg/mL (≈ 6.14 µM)

Compound: C=C(C)[C@@H]1C[C@]23C[C@H](CC=C(C)C)C(C)(C)[C@](CC=C(C)C)(C(=O)C(C(=O)c4ccc(O)c(O)c4)=C2O[C@H]1C=C(C)C)C3=O [GARCINIALIPTONE B]
- IC50 [1]: 5.7 µg/mL (≈ 9.49 µM)
- IC50 [2]: 6.6 µg/mL (≈ 11 µM)
- IC50 [3]: 6.7 µg/mL (≈ 11.2 µM)
- IC50 [4]: 7.3 µg/mL (≈ 12.2 µM)

Compound: C=C(C)CC[C@H](C[C@@H]1C[C@@]2(CC=C(C)C)C(=O)C3=C(O[C@H](C(C)(C)O)C3)[C@](C(=O)c3ccc(O)c(O)c3)(C2=O)C1(C)C)C(=C)C [GARCINIALIPTONE C]
- IC50 [1]: 3.4 µg/mL (≈ 5.49 µM)
- IC50 [2]: 4.9 µg/mL (≈ 7.92 µM)
- IC50 [3]: 4.3 µg/mL (≈ 6.95 µM)
- IC50 [4]: 4.3 µg/mL (≈ 6.95 µM)

Compound: C=C(C)CC[C@H](C[C@@H]1C[C@]2(CC=C(C)C)C(=O)[C@@](C(=O)c3ccc(O)c(O)c3)(C(=O)C(CC=C(C)C)=C2O)C1(C)C)C(=C)C [GARCINIALIPTONE D]
- IC50 [1]: 3.9 µg/mL (≈ 6.47 µM)
- IC50 [2]: 4.6 µg/mL (≈ 7.63 µM)
- IC50 [3]: 4.4 µg/mL (≈ 7.3 µM)
- IC50 [4]: 3.3 µg/mL (≈ 5.47 µM)

Compound: CC(C)=CC[C@@H]1C[C@]23C[C@H](CC=C(C)C)C(C)(C)[C@](CC=C(C)C)(C(=O)C(C(=O)c4ccc(O)c(O)c4)=C2OC1(C)C)C3=O [ISOXANTHOCHYMOL]
- IC50 [1]: 4.5 µg/mL (≈ 7.47 µM)
- IC50 [2]: 5.2 µg/mL (≈ 8.63 µM)
- IC50 [3]: 4.4 µg/mL (≈ 7.3 µM)
- IC50 [4]: 4.2 µg/mL (≈ 6.97 µM)

Compound: CC(=O)O[C@H]1C(=O)[C@@]2(C)[C@H]([C@H](OC(=O)c3ccccc3)[C@]3(O)C[C@H](OC(=O)[C@H](O)[C@@H](NC(=O)c4ccccc4)c4ccccc4)C(C)=C1C3(C)C)[C@]1(OC(C)=O)CO[C@@H]1C[C@@H]2O [PACLITAXEL]
- IC50 [1]: 0.002 µg/mL (≈ 0.00234 µM)
- IC50 [2]: > 0.085 µg/mL
- IC50 [4]: 0.002 µg/mL (≈ 0.00234 µM)
